Experimental data taken from ChEMBL document CHEMBL1131166, “Bisphenols that stimulate cells to release alkali metal cations: a structure-activity study” (1998).

What was measured:
Type in all cases: functional, Cercopithecidae
COS-7 [1] = test: (§1) Fraction of total radioactivity [86Rb] remaining with the compound at a concentration of 10 uM in COS-7 cells
Method in brief: (§2)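 COS-7 cells grown in DMEM + 10% FCS to 85–98% confluence, loaded ~4 μCi 86RbCl in BSS (HEPES, pH 7.2) 90 min at 37 °C, washed thrice ice-cold BSS, reincubated 37 °C with medium replaced every 10 min; compound (DMSO stock diluted ≥5000-fold in BSS) present 40 min from 20 min. Cell-retained 86Rb at 60 min as fraction of initial total (cells + media); mean ± SD, three experiments.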

COS-7 [2] = test: Fraction of total radioactivity [86Rb] remaining with the compound at a concentration of 0.01 uM in COS-7 cells; method in brief: as §2
COS-7 [3] = test: Fraction of total radioactivity [86Rb] remaining with the compound at a concentration of 0.1 uM in COS-7 cells and value; method in brief: as §2
COS-7 [4] = test: Fraction of total radioactivity [86Rb] remaining with the compound at a concentration of 1 uM in COS-7 cells; method in brief: as §2
COS-7 [5] = test: Fraction of total radioactivity [86Rb] remaining with the compound at a concentration of 0 uM in COS-7 cells; method in brief: as §2
COS-7 [6] = test: as §1; remark: listed apart in the source
Method in brief: (§3)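 COS-7 cells grown in DMEM with 10% FCS at 37 °C under 5% CO2 until 85–98% confluent. Loaded with about 4 μCi ⁸⁶RbCl in HEPES BSS (pH 7.2) for 90 min at 37 °C, then washed in ice-cold BSS. Reincubated at 37 °C with medium changed every 10 min; compound in BSS (DMSO ≥5000-fold diluted) given for the last 40 min. Read-out is the cell-retained fraction of total ⁸⁶Rb at 60 min by scintillation counting, mean ± SD of three experiments.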

COS-7 [7] = test: Fraction of total radioactivity [86Rb] remaining with the compound at a concentration of 0.1 uM in COS-7 cells; method in brief: as §3

For `Oc1ccc(Cc2ccc(O)cc2)cc1`, the “Fraction of accumulated 86Rb remaining.” value (COS-7 [1]) was 0.581.

With `Oc1ccc2ccccc2c1-c1c(O)ccc2ccccc12` the “Fraction of accumulated 86Rb remaining.” value (COS-7 [1]) was 0.565.

With `OCCOc1ccc(C2(c3ccc(OCCO)cc3)c3ccccc3-c3ccccc32)cc1` the “Fraction of accumulated 86Rb remaining.” value (COS-7 [1]) was 0.486.

`Nc1ccc(C2(c3ccc(N)cc3)c3ccccc3-c3ccccc32)cc1` was tested, and the “Fraction of accumulated 86Rb remaining.” value (COS-7 [1]) was 0.419.

`Oc1ccc(C2(c3ccc(O)cc3)c3ccccc3-c3ccccc32)cc1` was tested, and the “Fraction of accumulated 86Rb remaining.” value (COS-7 [2]) was 0.532, the “Fraction of accumulated 86Rb remaining.” value (COS-7 [3]) was 0.147 and the “Fraction of accumulated 86Rb remaining.” value (COS-7 [4]) was 0.006. For the same molecule, the “Fraction of accumulated 86Rb remaining.” value (COS-7 [1]) was 0.003 and the “Fraction of accumulated 86Rb remaining.” value (COS-7 [5]) was 0.556.

With `Oc1ccc(-c2ccc(O)cc2)cc1` the “Fraction of accumulated 86Rb remaining.” value (COS-7 [6]) was 0.604.

`O=C1OC(c2ccc(O)cc2)(c2ccc(O)cc2)c2ccccc21` [PHENOLPHTHALEIN] was tested, and the “Fraction of accumulated 86Rb remaining.” value (COS-7 [2]) was 0.461, the “Fraction of accumulated 86Rb remaining.” value (COS-7 [7]) was 0.472 and the “Fraction of accumulated 86Rb remaining.” value (COS-7 [4]) was 0.234. The “Fraction of accumulated 86Rb remaining.” value (COS-7 [1]) was 0.091 and the “Fraction of accumulated 86Rb remaining.” value (COS-7 [5]) was 0.503.
